ChEMBL document CHEMBL3813677, “Structure-Activity Relationship Studies and Molecular Modeling of Naphthalene-Based Sphingosine Kinase 2 Inhibitors” (ACS Med Chem Lett, 2016)

How the values were obtained:
[1] = molecular target: T1, Sphingosine kinase 2 (Homo sapiens) (UniProt Q9NRA0); test: Inhibition of human recombinant SphK2 remaining enzyme activity at 1 uM using sphingosine as substrate incubated for 20 mins by scintillation counting analysis in presence of [gamma-32P]ATP
T1 sequence (whole entry): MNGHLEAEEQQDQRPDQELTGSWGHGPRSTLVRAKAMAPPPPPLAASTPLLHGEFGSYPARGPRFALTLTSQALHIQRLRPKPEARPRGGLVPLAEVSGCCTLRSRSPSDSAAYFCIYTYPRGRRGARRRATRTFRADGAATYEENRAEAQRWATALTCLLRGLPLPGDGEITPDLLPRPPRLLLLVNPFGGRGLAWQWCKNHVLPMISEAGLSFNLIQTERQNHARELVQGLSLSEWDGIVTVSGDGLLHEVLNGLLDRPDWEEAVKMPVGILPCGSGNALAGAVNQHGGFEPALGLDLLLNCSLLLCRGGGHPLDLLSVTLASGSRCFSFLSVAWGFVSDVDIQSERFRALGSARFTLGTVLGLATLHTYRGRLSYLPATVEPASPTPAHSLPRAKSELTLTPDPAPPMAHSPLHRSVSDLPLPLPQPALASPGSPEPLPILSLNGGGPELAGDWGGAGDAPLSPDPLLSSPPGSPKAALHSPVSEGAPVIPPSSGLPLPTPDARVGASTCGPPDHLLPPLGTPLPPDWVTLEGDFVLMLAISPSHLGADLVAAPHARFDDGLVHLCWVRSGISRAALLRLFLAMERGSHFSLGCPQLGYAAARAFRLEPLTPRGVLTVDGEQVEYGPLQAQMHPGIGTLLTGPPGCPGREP

Sphingosine kinase 1 = Sphingosine kinase 1 (Homo sapiens, UniProt Q9NYA1); test: Inhibition of human recombinant SphK1 using sphingosine as substrate incubated for 20 mins by scintillation counting analysis in presence of [gamma-32P]ATP
Sphingosine kinase 2 = molecular target: T2, Sphingosine kinase 2 (Homo sapiens, UniProt Q9NRA0); test: Inhibition of human recombinant SphK2 using sphingosine as substrate incubated for 20 mins by scintillation counting analysis in presence of [gamma-32P]ATP
T2 sequence (Q9NRA0 whole entry): T1 sequence (whole entry)

Homo sapiens = species on record: Homo sapiens; test: Selectivity ratio of Ki for human recombinant SphK1 to Ki for human recombinant SphK2
How it was run: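 Recombinant human SphK1 and SphK2. Inhibitory constants came from kinetic analysis of S1P production, with sphingosine concentration varied and ATP held at a fixed concentration, run with and without inhibitor. Selectivity was taken as the ratio of the two enzymes' constants.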

Sequence of Sphingosine kinase 1 (Q9NYA1 whole entry): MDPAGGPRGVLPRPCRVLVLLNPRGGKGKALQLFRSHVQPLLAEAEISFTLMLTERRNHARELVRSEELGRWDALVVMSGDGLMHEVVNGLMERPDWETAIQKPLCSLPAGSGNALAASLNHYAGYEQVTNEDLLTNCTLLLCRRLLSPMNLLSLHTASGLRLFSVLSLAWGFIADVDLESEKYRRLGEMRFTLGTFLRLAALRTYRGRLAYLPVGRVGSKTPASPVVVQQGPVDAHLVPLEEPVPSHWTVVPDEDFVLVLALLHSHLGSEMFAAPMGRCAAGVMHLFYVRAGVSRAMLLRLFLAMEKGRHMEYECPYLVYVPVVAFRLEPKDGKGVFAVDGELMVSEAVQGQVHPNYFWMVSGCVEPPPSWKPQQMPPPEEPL

Row | SMILES | Activity [1] [%] | Ki (Sphingosine kinase 1) [µM] | Ki (Sphingosine kinase 2) [µM] | Ratio Ki (Homo sapiens)
1 | Cc1ccc(COc2ccc3cc(-c4noc([C@@H]5CCCN5C(=N)N)n4)ccc3c2)cc1 | 94 | – | – | –
2 | N=C(N)N1CCC[C@H]1c1nc(-c2ccc3cc(OCc4cccc(Br)c4)ccc3c2)no1 | 49 | – | – | –
3 | N=C(N)N1CCC[C@H]1c1nc(-c2ccc3cc(OCc4ccccc4)ccc3c2)no1 | 97 | – | – | –
4 | Cc1ccc(S(=O)(=O)Oc2ccc3cc(-c4noc([C@@H]5CCCN5C(=N)N)n4)ccc3c2)cc1 | 89 | – | – | –
5 | N=C(N)N1CCC[C@H]1c1nc(-c2ccc3cc(OCC4CCCC4)ccc3c2)no1 | 57 | – | – | –
6 | N=C(N)N1CCC[C@H]1c1nc(-c2ccc3cc(O)ccc3c2)no1 | 106 | – | – | –
7 | N=C(N)N1CCC[C@H]1c1nc(-c2ccc3cc(OCc4ccc(-c5ccccc5)cc4)ccc3c2)no1 | 51 | – | – | –
8 | N=C(N)N1CCC[C@H]1c1nc(-c2ccc3cc(OCCc4cccc(C(F)(F)F)c4)ccc3c2)no1 | 34 | – | – | –
9 | CCCCCCOc1ccc2cc(-c3noc([C@@H]4CCCN4C(=N)N)n3)ccc2c1 | 64 | > 10 | 3.8 | > 2.6
10 | N=C(N)N1CCC[C@H]1c1nc(-c2ccc3cc(OCC(=O)c4ccc(C(F)(F)F)cc4)ccc3c2)no1 | 65 | – | – | –
11 | COCCOc1ccc2cc(-c3noc([C@@H]4CCCN4C(=N)N)n3)ccc2c1 | 118 | – | – | –
12 | N=C(N)N1CCC[C@H]1c1nc(-c2ccc3cc(OCc4cccc(Cl)c4)ccc3c2)no1 | 46 | – | – | –
13 | CCCCCCCCc1ccc(-c2noc([C@@H]3CCCN3C(=N)N)n2)cc1 | 61 | – | 1.4 | –
14 | N=C(N)N1CCC[C@H]1c1nc(-c2ccc3cc(OCC(=O)c4ccccc4)ccc3c2)no1 | 103 | – | – | –
15 | CC(C)COc1ccc2cc(-c3noc([C@@H]4[C@@H](O)CCN4C(=N)N)n3)ccc2c1 | 53 | 0.93 | 0.98 | 0.9
16 | N=C(N)N1CCC[C@H]1c1nc(-c2ccc3cc(OCc4ccc(Cl)cc4)ccc3c2)no1 | 56 | – | – | –
17 | N#Cc1ccc(COc2ccc3cc(-c4noc([C@@H]5CCCN5C(=N)N)n4)ccc3c2)cc1 | 43 | – | – | –
18 | COCCCOc1ccc2cc(-c3noc([C@@H]4CCCN4C(=N)N)n3)ccc2c1 | 109 | – | – | –
19 | CCCCCCCOc1ccc2cc(-c3noc([C@@H]4CCCN4C(=N)N)n3)ccc2c1 | 83 | – | – | –
20 | N=C(N)N1CCC[C@H]1c1nc(-c2ccc3cc(OCCc4ccc(C(F)(F)F)cc4)ccc3c2)no1 | 30 | – | – | –
21 | N=C(N)N1CCC[C@H]1c1nc(-c2ccc3cc(OCc4ccc(Br)cc4)ccc3c2)no1 | 35 | – | – | –
22 | CC(C)COc1ccc2cc(-c3noc([C@@H]4CCCN4C(=N)N)n3)ccc2c1 | 74 | – | – | –
23 | CCCCCOc1ccc2cc(-c3noc([C@@H]4CCCN4C(=N)N)n3)ccc2c1 | 51 | 7.2 | 0.98 | 7.3
24 | N=C(N)N1CCC[C@H]1c1nc(-c2ccc3cc(OCc4ccc(C(F)(F)F)cc4)ccc3c2)no1 | 42 | – | 1.02 | –
25 | CCCCOc1ccc2cc(-c3noc([C@@H]4CCCN4C(=N)N)n3)ccc2c1 | 69 | – | – | –
26 | N=C(N)N1CCC[C@H]1c1nc(-c2ccc3cc(OCc4cccc(C(F)(F)F)c4)ccc3c2)no1 | 81 | – | – | –
27 | CC1(C)CCC(C)(C)c2cc(COc3ccc4cc(-c5noc([C@@H]6CCCN6C(=N)N)n5)ccc4c3)ccc21 | 104 | – | – | –
28 | N=C(N)N1CCC[C@H]1c1nc(-c2ccc3cc(OCCc4ccccc4C(F)(F)F)ccc3c2)no1 | 47 | – | – | –
29 | N=C(N)N1CCC[C@H]1c1nc(-c2ccc3cc(OCC(=O)c4ccc(-c5ccccc5)cc4)ccc3c2)no1 | 77 | – | – | –
30 | CCCCCOc1ccc2cc(-c3noc([C@@H]4[C@@H](O)CCN4C(=N)N)n3)ccc2c1 | 46 | 0.73 | 0.9 | 0.8
